Assay [1] addresses T1, Adenosine receptor A1 (Homo sapiens, UniProt P30542).
T1 sequence (P30542 whole entry): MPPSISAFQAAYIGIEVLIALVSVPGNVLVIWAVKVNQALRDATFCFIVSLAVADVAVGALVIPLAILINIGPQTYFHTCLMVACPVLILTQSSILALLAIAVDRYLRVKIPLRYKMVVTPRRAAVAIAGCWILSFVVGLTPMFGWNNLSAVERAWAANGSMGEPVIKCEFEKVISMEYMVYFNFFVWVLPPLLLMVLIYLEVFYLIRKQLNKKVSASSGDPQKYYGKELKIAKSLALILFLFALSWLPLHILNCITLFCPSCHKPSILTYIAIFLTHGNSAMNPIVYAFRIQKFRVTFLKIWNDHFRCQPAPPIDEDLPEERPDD
Kind of assay: Displacement of [3H]CCPA from human adenosine receptor A1 expressed in CHO cell membranes incubated for 90 mins by radioligand competition assay. Also noted: species or system Cell membrane. For orientation: In a radioligand displacement assay an active substance lowers the binding of a labelled ligand.

Assay [2] addresses T2, Adenosine receptor A1 (Rattus norvegicus, UniProt P25099).
T2 sequence (P25099 whole entry): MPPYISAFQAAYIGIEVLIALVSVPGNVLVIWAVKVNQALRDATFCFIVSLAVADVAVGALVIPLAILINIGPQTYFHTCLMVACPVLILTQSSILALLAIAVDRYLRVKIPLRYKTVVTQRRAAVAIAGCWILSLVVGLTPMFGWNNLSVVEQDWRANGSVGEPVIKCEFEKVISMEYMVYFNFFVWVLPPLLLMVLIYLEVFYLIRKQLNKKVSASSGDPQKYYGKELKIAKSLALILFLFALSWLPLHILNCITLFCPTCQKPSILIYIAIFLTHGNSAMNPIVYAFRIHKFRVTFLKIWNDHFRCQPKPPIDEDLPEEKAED
Kind of assay: Displacement of [3H]CCPA from adenosine receptor A1 in rat brain cortex membranes incubated for 90 mins by radioligand competition assay. The format is cell membranes, Cell membrane.

Assay [3] has as its target T3, Adenosine receptor A2a (Homo sapiens, UniProt P29274). Kind of assay: Displacement of [3H]MSX2 from human adenosine receptor A2A expressed in HEK293 cell membranes incubated for 30 mins by radioligand competition assay. Also on record: species or system Cell membrane.
Assay [4] deals with T3, Adenosine receptor A2a. Kind of assay: Displacement of [3H]MSX2 from human adenosine receptor A2A expressed in HEK293 cell membranes at 0.1 uM incubated for 30 mins by radioligand competition assay relative to control. Conditions: Cell membrane, in the assay text read “at 1 uM” for “at 0.1 uM”. Summed up:
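A2A binding, [3H]MSX-2 1.0 nM. Membranes: rat brain striatum, or HEK293 cells expressing human A2A. Adenosine deaminase preincubation 20 min, then 30 min at rt in 50 mM Tris-HCl pH 7.4 with 2.5% DMSO. Nonspecific binding defined by 50 µM NECA. GF/B filtration, scintillation counting. Single-concentration percent inhibition, ≥3 experiments in duplicate or triplicate.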

The target of assay [5] is T2, Adenosine receptor A1. Kind of assay: Displacement of [3H]DPCPX from rat brain cortical membrane A1AR in absence of GTP by scintillation counting analysis. The format is cell membranes, Cortex, Cell membrane.
Assay [6] has as its target T2, Adenosine receptor A1. In words: Displacement of [3H]CCPA from rat adenosine receptor A1 by radioligand competition assay. Summed up: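 A1 competition binding with [3H]CCPA, 0.5 nM. Membranes: CHO cells expressing human A1, or rat brain cortex. Membranes preincubated 20 min with adenosine deaminase (2 U/mL per mg protein). Incubation 90 min at rt in 50 mM Tris-HCl pH 7.4 with 2.5% final DMSO. Nonspecific binding defined by 10 µM 2-chloroadenosine. GF/B filtration, scintillation counting.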

In assay [7] the target is T2, Adenosine receptor A1. Kind of assay: Displacement of [3H]DPCPX from rat adenosine receptor A1 by radioligand competition assay. An outline of the steps: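 Rat brain cortical membranes, [3H]DPCPX 0.4 nM. Nonspecific binding defined by 10 μM DPCPX. Curves run with and without 100 μM GTP. Incubation 90 min at rt in 50 mM Tris-HCl pH 7.4, after 20 min adenosine deaminase preincubation. Filtration, then scintillation counting. GTP shift is the IC50 with GTP divided by the IC50 without GTP.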

Drawing on ChEMBL document CHEMBL4680130, “Substituted 4-phenylthiazoles: Development of potent and selective A, A and dual A/A adenosine receptor antagonists” (Eur J Med Chem, 2020), this text covers Ki, inhibition and IC50 for 1 compound.

T3 sequence (P29274 whole entry): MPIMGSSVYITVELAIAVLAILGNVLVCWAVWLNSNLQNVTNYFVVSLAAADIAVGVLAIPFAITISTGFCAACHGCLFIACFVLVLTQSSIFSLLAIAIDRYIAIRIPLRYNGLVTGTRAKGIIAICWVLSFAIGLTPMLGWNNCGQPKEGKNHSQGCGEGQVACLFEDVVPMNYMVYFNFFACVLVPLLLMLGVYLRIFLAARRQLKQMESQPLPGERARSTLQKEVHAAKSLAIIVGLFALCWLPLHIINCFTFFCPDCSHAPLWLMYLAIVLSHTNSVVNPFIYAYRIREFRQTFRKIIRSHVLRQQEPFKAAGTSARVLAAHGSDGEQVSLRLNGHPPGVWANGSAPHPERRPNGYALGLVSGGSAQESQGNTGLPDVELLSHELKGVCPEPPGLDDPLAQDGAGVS

`COc1ccc(C(=O)Nc2nc(-c3ccccc3)c(C(=O)c3ccc(C)cc3)s2)cc1`: the inhibition constant Ki is 9.69 nM in assay [1]; 0.529 nM in assay [2]; more than 1000 nM in assay [3]; 0.529 nM in assay [6]; 0.0709 nM in assay [7]. The same compound showed an inhibition in assay [4] of 28%. In assay [5], this compound returned an IC50 of 0.0756 nM.

As a reminder, the Ki is a dissociation constant, usually derived from enzyme kinetics or from competition with a known ligand. Low values mean tighter binding, high ones weaker binding. The inhibition is the share of the control response that was lost under treatment. A higher inhibition goes with a response far below the control. One may read the IC50 as the concentration at which inhibition is half-maximal. Read a high IC50 as lower potency.
